# Laboratory results: ChEMBL document CHEMBL4152228, “Structural-based design, synthesis, and antitumor activity of novel alloxazine analogues with potential selective kinase inhibition” (Eur J Med Chem, 2018)
# Key:
# [1] = test system: MCF7; test: Induction of apoptosis in human MCF7 cells assessed as late apoptotic cells at 10 uM after 72 hrs by annexin V-FITC/propidium iodide staining-based flow cytometric method (reference value: 2.6%); format: functional
# [2] = test system: MCF7; test: Induction of apoptosis in human MCF7 cells assessed as increase of late apoptotic cells at 10 uM after 72 hrs by annexin V-FITC/propidium iodide staining-based flow cytometric method relative to control; format: functional
# Method in brief: (§1)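 MCF-7 cells treated 72 h at final 1, 5, 10 µM, then annexin V-FITC/PI stained in pH 7.4 HEPES binding buffer and analysed by flow cytometry. Early or late apoptotic cell fraction expressed as percent change versus vehicle control: (sample − control)/control × 100. Triplicates.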
# [3] = molecular target: Mitogen-activated protein kinase 3 (Homo sapiens) (UniProt P27361); test: Inhibition of ERK1 (unknown origin) at 10 uM by [33P]-ATP radiometric assay
# Method in brief: (§2)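 Radiometric kinase profiling: purified recombinant kinase (~10–50 nM final) with substrate, assay buffer and compound at 10 µM (control 10% DMSO). Started with 33P-ATP (50 µM stock, 0.8 µCi), run 30 min at ambient temperature, then spotted onto P81 phosphocellulose and washed in 1% phosphoric acid. Scintillation counted, no-substrate blank subtracted, single measurement, result given as % change versus control.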
# [4] = test system: MCF7; test: Induction of apoptosis in human MCF7 cells assessed as necrotic cells at 10 uM after 72 hrs by annexin V-FITC/propidium iodide staining-based flow cytometric method (reference value: 12.6%); format: functional
# [5] = test system: MCF7; test: Induction of apoptosis in human MCF7 cells assessed as necrotic cells at 5 uM after 72 hrs by annexin V-FITC/propidium iodide staining-based flow cytometric method (reference value: 12.6%); format: functional
# [6] = test system: A2780; test: Antiproliferative activity against human A2780 cells after 72 hrs by MTT assay; format: functional, cell-based; settings: A2780, 72 h
# Method in brief: (§3)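 MTT viability assay. Cells grown in RPMI-1640 with 10% heat-inactivated FBS, L-glutamine and 1% penicillin/streptomycin, used within 20 passages. Seeded at 5×10^3 cells/well, left overnight at 37 °C, then exposed to final concentrations of 0.005–50 µM (0.1% DMSO) for up to 72 h. MTT added for 3 h, formazan dissolved in DMSO, absorbance read at 550 nm. IC50 derived relative to untreated controls.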
# [7] = molecular target: Calcium/calmodulin-dependent protein kinase type II subunit alpha (Homo sapiens) (UniProt Q9UQM7); test: Inhibition of CAMK2-alpha (unknown origin) at 10 uM by [33P]-ATP radiometric assay; method in brief: as §2
# Calcium/calmodulin-dependent protein kinase type II subunit alpha (Homo sapiens), sequence (Q9UQM7 whole entry): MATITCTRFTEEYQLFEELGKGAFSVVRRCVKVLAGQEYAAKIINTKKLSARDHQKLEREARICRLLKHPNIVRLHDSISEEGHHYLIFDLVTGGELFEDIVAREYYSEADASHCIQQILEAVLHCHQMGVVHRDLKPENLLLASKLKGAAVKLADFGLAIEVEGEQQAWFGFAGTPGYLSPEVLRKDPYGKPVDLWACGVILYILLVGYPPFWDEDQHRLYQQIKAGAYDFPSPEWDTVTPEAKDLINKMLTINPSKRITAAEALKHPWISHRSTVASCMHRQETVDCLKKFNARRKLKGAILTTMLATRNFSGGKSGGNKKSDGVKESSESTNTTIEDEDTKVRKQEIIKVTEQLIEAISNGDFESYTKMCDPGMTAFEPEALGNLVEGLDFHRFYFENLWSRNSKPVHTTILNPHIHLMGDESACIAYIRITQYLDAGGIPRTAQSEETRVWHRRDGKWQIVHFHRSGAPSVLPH
# [8] = test system: MCF7; test: Induction of apoptosis in human MCF7 cells assessed as late apoptotic cells at 5 uM after 72 hrs by annexin V-FITC/propidium iodide staining-based flow cytometric method (reference value: 2.6%); format: functional
# [9] = test system: MCF7; test: Antiproliferative activity against human MCF7 cells after 72 hrs by MTT assay; format: functional, cell-based; settings: MCF7, 72 h; method in brief: as §3
# [10] = test system: MCF7; test: Induction of apoptosis in human MCF7 cells assessed as viable cells at 1 uM after 72 hrs by annexin V-FITC/propidium iodide staining-based flow cytometric method (reference value: 76%); format: functional; settings: MCF7, 72 h, read-out: Activity
# [11] = molecular target: Hepatocyte growth factor receptor (Homo sapiens) (UniProt P08581); test: Inhibition of MET (unknown origin) at 10 uM by [33P]-ATP radiometric assay; method in brief: as §2
# Hepatocyte growth factor receptor (Homo sapiens), sequence (P08581 whole entry, canonical isoform): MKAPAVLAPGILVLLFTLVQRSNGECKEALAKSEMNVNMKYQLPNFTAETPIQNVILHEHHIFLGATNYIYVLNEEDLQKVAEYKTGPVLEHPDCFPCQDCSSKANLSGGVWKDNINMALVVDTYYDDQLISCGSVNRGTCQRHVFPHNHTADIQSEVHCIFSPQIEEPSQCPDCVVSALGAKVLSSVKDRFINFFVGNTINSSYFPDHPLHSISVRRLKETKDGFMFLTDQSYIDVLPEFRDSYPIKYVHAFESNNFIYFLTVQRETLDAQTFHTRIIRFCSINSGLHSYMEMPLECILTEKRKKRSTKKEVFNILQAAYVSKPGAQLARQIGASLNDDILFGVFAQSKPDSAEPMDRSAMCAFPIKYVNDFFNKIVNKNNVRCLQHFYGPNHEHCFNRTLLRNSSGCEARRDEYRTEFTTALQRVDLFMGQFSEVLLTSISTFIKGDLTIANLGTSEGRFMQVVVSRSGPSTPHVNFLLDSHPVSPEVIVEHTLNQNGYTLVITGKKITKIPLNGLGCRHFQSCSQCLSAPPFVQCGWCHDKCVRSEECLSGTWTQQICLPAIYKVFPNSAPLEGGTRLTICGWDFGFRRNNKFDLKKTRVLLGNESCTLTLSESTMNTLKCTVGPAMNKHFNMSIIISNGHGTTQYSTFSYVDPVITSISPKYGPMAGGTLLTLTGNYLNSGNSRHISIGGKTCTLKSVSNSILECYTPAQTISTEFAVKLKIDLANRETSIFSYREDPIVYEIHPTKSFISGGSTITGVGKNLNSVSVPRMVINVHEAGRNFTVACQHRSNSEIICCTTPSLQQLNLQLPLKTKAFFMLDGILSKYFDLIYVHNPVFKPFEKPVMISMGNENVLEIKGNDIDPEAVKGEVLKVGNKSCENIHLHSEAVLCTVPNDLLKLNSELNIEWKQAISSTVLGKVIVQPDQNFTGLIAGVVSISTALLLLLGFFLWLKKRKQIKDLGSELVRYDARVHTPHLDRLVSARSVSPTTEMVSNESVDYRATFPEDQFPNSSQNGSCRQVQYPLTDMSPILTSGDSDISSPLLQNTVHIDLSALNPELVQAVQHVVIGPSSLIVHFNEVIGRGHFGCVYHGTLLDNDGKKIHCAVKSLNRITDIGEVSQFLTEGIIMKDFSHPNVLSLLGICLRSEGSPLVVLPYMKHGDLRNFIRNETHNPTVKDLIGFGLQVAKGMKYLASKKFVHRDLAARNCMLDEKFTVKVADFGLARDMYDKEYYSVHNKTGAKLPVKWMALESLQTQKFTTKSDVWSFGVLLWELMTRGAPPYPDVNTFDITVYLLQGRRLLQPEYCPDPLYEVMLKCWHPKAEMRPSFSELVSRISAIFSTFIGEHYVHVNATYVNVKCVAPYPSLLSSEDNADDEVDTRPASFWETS
# [12] = molecular target: Casein kinase I isoform alpha (Homo sapiens) (UniProt P48729); test: Inhibition of CK1alpha1 (unknown origin) at 10 uM by [33P]-ATP radiometric assay; method in brief: as §2
# Casein kinase I isoform alpha (Homo sapiens), sequence (P48729 2-337 limits assumed): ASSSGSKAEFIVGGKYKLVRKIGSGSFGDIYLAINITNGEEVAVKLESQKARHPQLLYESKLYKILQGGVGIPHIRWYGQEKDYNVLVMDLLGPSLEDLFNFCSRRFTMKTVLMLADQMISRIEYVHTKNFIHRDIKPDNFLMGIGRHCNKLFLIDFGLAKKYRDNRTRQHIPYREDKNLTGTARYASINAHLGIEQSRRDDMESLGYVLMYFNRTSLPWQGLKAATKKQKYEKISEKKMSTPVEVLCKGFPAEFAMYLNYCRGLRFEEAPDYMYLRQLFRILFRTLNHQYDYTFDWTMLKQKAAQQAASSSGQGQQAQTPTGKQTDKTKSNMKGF
# [13] = Antiproliferative activity against human WM793B cells after 72 hrs by MTT assay; format: functional, cell-based; method in brief: as §3
# [14] = test system: MCF7; test: Induction of apoptosis in human MCF7 cells assessed as early apoptotic cells at 10 uM after 72 hrs by annexin V-FITC/propidium iodide staining-based flow cytometric method (reference value: 9%); format: functional
# [15] = molecular target: Calcium/calmodulin-dependent protein kinase type 1 (Homo sapiens) (UniProt Q14012); test: Inhibition of CAMK1 (unknown origin) at 10 uM by [33P]-ATP radiometric assay; method in brief: as §2
# Calcium/calmodulin-dependent protein kinase type 1 (Homo sapiens), sequence (Q14012 whole entry, looked up): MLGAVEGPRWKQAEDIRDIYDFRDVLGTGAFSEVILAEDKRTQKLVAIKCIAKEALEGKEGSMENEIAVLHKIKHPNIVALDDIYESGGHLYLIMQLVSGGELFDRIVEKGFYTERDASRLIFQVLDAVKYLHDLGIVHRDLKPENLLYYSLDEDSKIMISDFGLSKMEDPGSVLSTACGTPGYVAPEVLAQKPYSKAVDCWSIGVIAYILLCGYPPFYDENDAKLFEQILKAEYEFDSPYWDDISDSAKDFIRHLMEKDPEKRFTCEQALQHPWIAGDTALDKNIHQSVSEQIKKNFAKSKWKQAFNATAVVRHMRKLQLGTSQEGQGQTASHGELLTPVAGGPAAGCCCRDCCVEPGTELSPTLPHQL
# [16] = molecular target: Epidermal growth factor receptor (Homo sapiens) (UniProt P00533); test: Inhibition of EGFR (unknown origin) at 10 uM by [33P]-ATP radiometric assay; method in brief: as §2
# Epidermal growth factor receptor (Homo sapiens), sequence (P00533 whole entry): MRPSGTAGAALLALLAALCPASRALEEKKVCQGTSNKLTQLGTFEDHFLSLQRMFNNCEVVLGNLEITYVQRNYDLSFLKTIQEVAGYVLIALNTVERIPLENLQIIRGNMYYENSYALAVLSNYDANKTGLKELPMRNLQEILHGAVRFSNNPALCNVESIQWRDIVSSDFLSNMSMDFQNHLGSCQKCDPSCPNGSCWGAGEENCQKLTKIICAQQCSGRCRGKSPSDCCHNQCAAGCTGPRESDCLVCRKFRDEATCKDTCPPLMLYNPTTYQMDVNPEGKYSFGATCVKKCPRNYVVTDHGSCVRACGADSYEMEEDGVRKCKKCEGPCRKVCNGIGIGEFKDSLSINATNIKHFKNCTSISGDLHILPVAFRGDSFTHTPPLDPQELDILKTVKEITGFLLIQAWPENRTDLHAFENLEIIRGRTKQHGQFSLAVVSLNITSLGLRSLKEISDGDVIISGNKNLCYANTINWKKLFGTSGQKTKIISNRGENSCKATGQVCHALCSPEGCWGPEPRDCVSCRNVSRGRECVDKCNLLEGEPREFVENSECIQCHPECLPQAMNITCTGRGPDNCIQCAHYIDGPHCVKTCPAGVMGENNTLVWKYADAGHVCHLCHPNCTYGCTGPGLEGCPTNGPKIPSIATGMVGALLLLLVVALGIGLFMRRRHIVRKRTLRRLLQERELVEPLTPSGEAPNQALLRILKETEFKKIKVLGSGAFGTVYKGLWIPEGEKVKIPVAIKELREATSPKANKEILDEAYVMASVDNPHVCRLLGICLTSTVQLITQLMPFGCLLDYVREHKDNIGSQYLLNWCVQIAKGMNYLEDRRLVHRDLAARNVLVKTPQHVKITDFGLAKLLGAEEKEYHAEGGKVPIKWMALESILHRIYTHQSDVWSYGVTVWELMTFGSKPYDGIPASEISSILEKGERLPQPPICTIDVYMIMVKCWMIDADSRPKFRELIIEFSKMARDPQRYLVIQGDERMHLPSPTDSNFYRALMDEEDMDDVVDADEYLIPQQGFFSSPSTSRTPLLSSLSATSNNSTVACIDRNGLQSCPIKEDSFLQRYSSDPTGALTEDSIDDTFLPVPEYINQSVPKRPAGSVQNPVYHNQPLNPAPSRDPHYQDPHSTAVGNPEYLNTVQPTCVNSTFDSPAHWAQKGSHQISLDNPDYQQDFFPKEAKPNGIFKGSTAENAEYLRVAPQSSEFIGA
# [17] = molecular target: Vascular endothelial growth factor receptor 1 (Homo sapiens) (UniProt P17948); test: Inhibition of FLT1 (unknown origin) at 10 uM by [33P]-ATP radiometric assay; method in brief: as §2
# [18] = test system: MCF7; test: Induction of apoptosis in human MCF7 cells assessed as early apoptotic cells at 5 uM after 72 hrs by annexin V-FITC/propidium iodide staining-based flow cytometric method (reference value: 9%); format: functional
# [19] = molecular target: Cyclin-dependent kinase 16 (Homo sapiens) (UniProt Q00536); test: Inhibition of CDK16 (unknown origin) at 10 uM by [33P]-ATP radiometric assay; method in brief: as §2
# Cyclin-dependent kinase 16 (Homo sapiens), sequence (Q00536 whole entry): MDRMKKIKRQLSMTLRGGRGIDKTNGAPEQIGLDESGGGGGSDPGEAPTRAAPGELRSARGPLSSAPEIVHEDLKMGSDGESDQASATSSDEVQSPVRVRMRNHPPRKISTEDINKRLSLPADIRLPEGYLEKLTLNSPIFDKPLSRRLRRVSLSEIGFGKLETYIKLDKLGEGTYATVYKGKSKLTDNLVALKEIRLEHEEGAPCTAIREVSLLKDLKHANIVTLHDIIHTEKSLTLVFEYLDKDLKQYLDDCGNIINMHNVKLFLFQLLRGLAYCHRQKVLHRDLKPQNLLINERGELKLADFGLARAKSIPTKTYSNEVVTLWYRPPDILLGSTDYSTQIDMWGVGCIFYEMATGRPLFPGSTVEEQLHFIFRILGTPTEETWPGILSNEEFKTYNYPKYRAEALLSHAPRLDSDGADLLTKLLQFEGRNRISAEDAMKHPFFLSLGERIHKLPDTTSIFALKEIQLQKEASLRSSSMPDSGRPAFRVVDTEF
# [20] = molecular target: Mitogen-activated protein kinase 8 (Homo sapiens) (UniProt P45983); test: Inhibition of JNK1 (unknown origin) at 10 uM by [33P]-ATP radiometric assay; method in brief: as §2
# Mitogen-activated protein kinase 8 (Homo sapiens), sequence (P45983 whole entry): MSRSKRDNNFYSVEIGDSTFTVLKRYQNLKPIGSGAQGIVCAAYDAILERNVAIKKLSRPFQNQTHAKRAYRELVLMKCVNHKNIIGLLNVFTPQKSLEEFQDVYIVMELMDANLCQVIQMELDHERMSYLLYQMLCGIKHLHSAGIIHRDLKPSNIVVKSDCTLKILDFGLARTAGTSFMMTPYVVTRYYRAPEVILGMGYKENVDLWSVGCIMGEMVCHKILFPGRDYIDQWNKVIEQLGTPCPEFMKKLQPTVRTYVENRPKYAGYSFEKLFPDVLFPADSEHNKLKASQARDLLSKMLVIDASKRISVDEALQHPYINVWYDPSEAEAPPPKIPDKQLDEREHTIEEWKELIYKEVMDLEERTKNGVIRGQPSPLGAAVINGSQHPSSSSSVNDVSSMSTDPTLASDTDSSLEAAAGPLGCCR
# [21] = test system: MCF7; test: Induction of apoptosis in human MCF7 cells assessed as late apoptotic cells at 1 uM after 72 hrs by annexin V-FITC/propidium iodide staining-based flow cytometric method (reference value: 2.6%); format: functional
# [22] = test system: MCF7; test: Induction of apoptosis in human MCF7 cells assessed as necrotic cells at 1 uM after 72 hrs by annexin V-FITC/propidium iodide staining-based flow cytometric method (reference value: 12.6%); format: functional
# [23] = test system: MCF7; test: Induction of apoptosis in human MCF7 cells assessed as increase of early apoptotic cells after 72 hrs by annexin V-FITC/propidium iodide staining-based flow cytometric method; format: functional, cell-based; method in brief: as §1
# [24] = test system: MCF7; test: Induction of apoptosis in human MCF7 cells assessed as early apoptotic cells at 1 uM after 72 hrs by annexin V-FITC/propidium iodide staining-based flow cytometric method (reference value: 9%); format: functional
# [25] = test system: MCF7; test: Induction of apoptosis in human MCF7 cells assessed as increase of early apoptotic cells at 1 to 10 uM after 72 hrs by annexin V-FITC/propidium iodide staining-based flow cytometric method relative to control; format: functional; method in brief: as §1
# [26] = test system: MCF7; test: Induction of apoptosis in human MCF7 cells assessed as viable cells at 5 uM after 72 hrs by annexin V-FITC/propidium iodide staining-based flow cytometric method (reference value: 76%); format: functional; settings: MCF7, 72 h, read-out: Activity
# [27] = test system: HCT-116; test: Antiproliferative activity against human HCT116 cells after 72 hrs by MTT assay; format: functional, cell-based; settings: HCT-116, 72 h; method in brief: as §3
# [28] = molecular target: Protein kinase C beta type (Homo sapiens) (UniProt P05771); test: Inhibition of PCK-beta2 (unknown origin) at 10 uM by [33P]-ATP radiometric assay; method in brief: as §2
# [29] = test system: K562; test: Antiproliferative activity against human K562 cells after 72 hrs by MTT assay; format: functional, cell-based; settings: K562, 72 h
# [30] = test system: MCF7; test: Induction of apoptosis in human MCF7 cells assessed as viable cells at 10 uM after 72 hrs by annexin V-FITC/propidium iodide staining-based flow cytometric method (reference value: 76%); format: functional; settings: MCF7, 72 h, read-out: Activity
# [31] = molecular target: Activin receptor type-2A (Homo sapiens) (UniProt P27037); test: Inhibition of ACVR2A (unknown origin) at 10 uM by [33P]-ATP radiometric assay; method in brief: as §2
# [32] = molecular target: Fibroblast growth factor receptor 1 (Homo sapiens) (UniProt P11362); test: Inhibition of FGFR1 (unknown origin) at 10 uM by [33P]-ATP radiometric assay; method in brief: as §2
# [33] = molecular target: Mast/stem cell growth factor receptor Kit (Homo sapiens) (UniProt P10721); test: Inhibition of c-KIT (unknown origin) at 10 uM by [33P]-ATP radiometric assay
# Method in brief: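 Radiometric kinase profiling: purified recombinant kinase (~10–50 nM final) with substrate, assay buffer and compound at 10 µM (control 10% DMSO). Started with 33P-ATP (50 µM stock, 0.8 µCi), run 30 min at ambient temperature, then spotted onto P81 phosphocellulose and washed in 1% phosphoric acid.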
# [34] = test system: MCF7; test: Induction of apoptosis in human MCF7 cells assessed as increase of early apoptotic cells at 1 uM after 72 hrs by annexin V-FITC/propidium iodide staining-based flow cytometric method relative to control; format: functional
# [35] = molecular target: Focal adhesion kinase 1 (Homo sapiens) (UniProt Q05397); test: Inhibition of FAK (unknown origin) at 10 uM by [33P]-ATP radiometric assay; method in brief: as §2
# [36] = molecular target: Receptor tyrosine-protein kinase erbB-2 (Homo sapiens) (UniProt P04626); test: Inhibition of HER2 (unknown origin) at 10 uM by [33P]-ATP radiometric assay; method in brief: as §2
# [37] = molecular target: Cyclin-dependent kinase 1/Cyclin A1 (Homo sapiens) (UniProt P06493+P78396); test: Inhibition of CDK1/cyclin A1 (unknown origin) at 10 uM by [33P]-ATP radiometric assay; format: protein-complex assay; method in brief: as §2
SMILES,Activity [1],inhibition [3],Activity [4],Activity [5],IC50 [6],inhibition [7],Activity [8],IC50 [9],viability at 1 µM [10],inhibition [11],inhibition [12],IC50 [13],Activity [14],inhibition [15],inhibition [16],Activity [18],inhibition [19],inhibition [20],IC50 [27],IC50 [29],other results
COc1ccc(CCN2CCC(Nc3nc4nc5ccc(C)cc5nc4c(=O)[nH]3)CC2)cc1,30%,8%,4.8%,3.6%,200 nM,4%,14.1%,160 nM,66.7%,7%,9%,> 50000 nM,20.7%,19%,-2%,18%,18%,10%,170 nM,> 50000 nM,fold change (FC) [2]: 12; inhibition [17]: -5%; Activity [21]: 13.3%; Activity [22]: 7.6%; Activity [23]: Dose-dependent effect; Activity [24]: 12.4%; fold change (FC) [25]: 2; viability at 5 µM [26]: 64.1%; inhibition [28]: 7%; viability at 10 µM [30]: 44.6%; inhibition [31]: -5%; inhibition [32]: 1%; inhibition [33]: -7%
CC(Nc1nc2nc3ccccc3nc2c(=O)[nH]1)c1ccccc1 (stereo unspecified),32%,,7.9%,5.1%,340 nM,,9.7%,160 nM,63.4%,,,> 50000 nM,14.4%,,,14.1%,,,140 nM,> 50000 nM,fold change (FC) [2]: 13; fold change (FC) [34]: >2; Activity [21]: 10.5%; Activity [22]: 4%; Activity [24]: 22.1%; viability at 5 µM [26]: 71.2%; viability at 10 µM [30]: 45.8%
COc1ccc2nc3nc(NCc4ccc(CN5CCN(C)CC5)cc4)[nH]c(=O)c3nc2c1,5.4%,7%,16.3%,18.6%,50 nM,8%,4.1%,40 nM,78.4%,2%,-1%,,6.2%,19%,25%,5%,12%,-7%,50 nM,> 50000 nM,inhibition [35]: -10%; inhibition [36]: -2%; inhibition [17]: 12%; Activity [21]: 3.7%; Activity [22]: 9.7%; Activity [24]: 8.1%; viability at 5 µM [26]: 72.3%; inhibition [28]: -7%; viability at 10 µM [30]: 72.2%; inhibition [31]: -6%; inhibition [32]: 8%; inhibition [33]: -9%
O=c1[nH]c(NCc2ccc(CN3CCCCC3)cc2)nc2nc3ccccc3cc12,,-1%,,,10100 nM,1%,,11600 nM,,0%,-6%,39000 nM,,5%,-3%,,-5%,-7%,13000 nM,9970 nM,inhibition [37]: 18%; inhibition [36]: 33%; inhibition [28]: 4%; inhibition [32]: -4%; inhibition [33]: 32%
